Activity calls are given as the source filed them. The calls are words filed in the database; no cut-off is given here.
Key:
[1] = test system: Serine/threonine-protein kinase D1 (Homo sapiens), Q15139 [UNDEFINED MUTATION]; test: Inhibition of recombinant full-length human PKCmu R135A mutant at 1 uM using KKLNRTLSVA as substrate measured after 40 mins in presence of [gamma33P]ATP by scintillation counting method relative to control
[2] = target: Serine/threonine-protein kinase PAK 1 (Homo sapiens) (UniProt Q13153); test: Inhibition of recombinant human PAK1 (150 to end residues) at 1 uM using RRRLSFAEPG as substrate measured after 40 mins in presence of [gamma33P]ATP by scintillation counting method relative to control
[3] = target: Maternal embryonic leucine zipper kinase (Homo sapiens) (UniProt Q14680); test: Inhibition of recombinant human MELK (1 to 340 residues) at 1 uM using KKLNRTLSFAEPG as substrate measured after 40 mins in presence of [gamma33P]ATP by scintillation counting method relative to control
Maternal embryonic leucine zipper kinase (Homo sapiens), sequence (Q14680 whole entry, looked up, the tested form may be a part, canonical isoform): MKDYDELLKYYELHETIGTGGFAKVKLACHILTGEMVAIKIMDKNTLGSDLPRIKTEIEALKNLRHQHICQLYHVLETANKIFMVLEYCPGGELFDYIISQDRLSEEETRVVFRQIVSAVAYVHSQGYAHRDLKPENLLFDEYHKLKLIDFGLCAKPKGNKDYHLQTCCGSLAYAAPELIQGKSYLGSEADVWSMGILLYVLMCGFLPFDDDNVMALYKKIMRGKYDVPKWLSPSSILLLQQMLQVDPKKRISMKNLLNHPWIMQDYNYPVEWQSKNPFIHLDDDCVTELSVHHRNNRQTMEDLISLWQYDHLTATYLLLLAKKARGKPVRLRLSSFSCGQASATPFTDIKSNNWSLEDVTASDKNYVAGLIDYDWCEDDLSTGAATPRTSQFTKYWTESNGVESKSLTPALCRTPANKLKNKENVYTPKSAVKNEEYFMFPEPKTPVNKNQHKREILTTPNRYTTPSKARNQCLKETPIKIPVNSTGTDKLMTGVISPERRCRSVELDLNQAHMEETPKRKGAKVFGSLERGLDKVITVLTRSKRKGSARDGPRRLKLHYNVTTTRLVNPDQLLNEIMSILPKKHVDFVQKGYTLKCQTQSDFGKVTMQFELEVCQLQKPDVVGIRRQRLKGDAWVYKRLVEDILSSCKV

[4] = target: Phosphorylase b kinase gamma catalytic chain, skeletal muscle/heart isoform (Homo sapiens) (UniProt Q16816); test: Inhibition of recombinant full-length human PhKgamma1 at 1 uM using KKLNRTLSFAEPG as substrate measured after 120 mins in presence of [gamma33P]ATP by scintillation counting method relative to control
[5] = target: Proto-oncogene tyrosine-protein kinase receptor Ret (Homo sapiens) (UniProt P07949); test: Inhibition of human Ret (658 to end residues) at 1 uM using KKKSPGEYVNIEFG as substrate measured after 40 mins in presence of [gamma33P]ATP by scintillation counting method relative to control
Proto-oncogene tyrosine-protein kinase receptor Ret (Homo sapiens), sequence (P07949 whole entry): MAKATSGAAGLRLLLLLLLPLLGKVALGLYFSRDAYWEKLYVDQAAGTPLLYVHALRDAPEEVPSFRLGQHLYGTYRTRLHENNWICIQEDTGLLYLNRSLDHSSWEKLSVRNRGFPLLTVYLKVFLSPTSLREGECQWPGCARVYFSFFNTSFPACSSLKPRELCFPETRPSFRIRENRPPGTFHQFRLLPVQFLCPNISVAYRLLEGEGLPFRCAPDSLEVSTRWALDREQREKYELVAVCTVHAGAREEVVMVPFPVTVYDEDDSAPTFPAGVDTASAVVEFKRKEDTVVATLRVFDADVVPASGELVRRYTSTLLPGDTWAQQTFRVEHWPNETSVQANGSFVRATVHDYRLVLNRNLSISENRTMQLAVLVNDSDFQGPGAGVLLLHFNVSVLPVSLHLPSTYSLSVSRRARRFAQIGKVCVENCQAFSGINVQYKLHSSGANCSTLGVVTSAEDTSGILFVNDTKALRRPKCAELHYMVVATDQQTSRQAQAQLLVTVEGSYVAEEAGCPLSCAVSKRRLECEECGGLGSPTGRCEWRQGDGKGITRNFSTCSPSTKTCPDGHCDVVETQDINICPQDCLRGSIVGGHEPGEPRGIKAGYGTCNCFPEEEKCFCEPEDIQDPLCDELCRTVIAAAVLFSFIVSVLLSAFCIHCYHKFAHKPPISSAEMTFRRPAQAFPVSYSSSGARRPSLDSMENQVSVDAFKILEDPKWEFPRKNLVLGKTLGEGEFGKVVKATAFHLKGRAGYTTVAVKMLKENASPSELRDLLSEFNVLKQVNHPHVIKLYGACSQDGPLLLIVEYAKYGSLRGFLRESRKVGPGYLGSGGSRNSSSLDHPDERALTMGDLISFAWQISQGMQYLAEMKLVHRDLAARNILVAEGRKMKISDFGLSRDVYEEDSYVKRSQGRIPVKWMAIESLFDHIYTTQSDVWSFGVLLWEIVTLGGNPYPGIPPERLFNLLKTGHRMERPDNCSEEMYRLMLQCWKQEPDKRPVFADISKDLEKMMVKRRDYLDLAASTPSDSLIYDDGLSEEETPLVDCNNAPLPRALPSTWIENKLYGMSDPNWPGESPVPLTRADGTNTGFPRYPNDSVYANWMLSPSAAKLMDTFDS
How it was run: (§1)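 Percent inhibition of kinase activity at a single compound concentration, measured by the outsourced Eurofins KinaseProfiler panel. Values are the mean of two independent experiments.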

[6] = target: Serine/threonine-protein kinase BRSK1 (Homo sapiens) (UniProt Q8TDC3); test: Inhibition of recombinant human BrSK1 (2 to end residues) at 1 uM using KKKVSRSGLYRSPSMPENLNRPR as substrate measured after 40 mins in presence of [gamma33P]ATP by scintillation counting method relative to control
[7] = target: Muscle, skeletal receptor tyrosine-protein kinase (Homo sapiens) (UniProt O15146); test: Inhibition of recombinant human MUSK (530 to end residues) at 1 uM using myelin basic protein as substrate measured after 40 mins in presence of [gamma33P]ATP by scintillation counting method relative to control
Muscle, skeletal receptor tyrosine-protein kinase (Homo sapiens), sequence (O15146 whole entry): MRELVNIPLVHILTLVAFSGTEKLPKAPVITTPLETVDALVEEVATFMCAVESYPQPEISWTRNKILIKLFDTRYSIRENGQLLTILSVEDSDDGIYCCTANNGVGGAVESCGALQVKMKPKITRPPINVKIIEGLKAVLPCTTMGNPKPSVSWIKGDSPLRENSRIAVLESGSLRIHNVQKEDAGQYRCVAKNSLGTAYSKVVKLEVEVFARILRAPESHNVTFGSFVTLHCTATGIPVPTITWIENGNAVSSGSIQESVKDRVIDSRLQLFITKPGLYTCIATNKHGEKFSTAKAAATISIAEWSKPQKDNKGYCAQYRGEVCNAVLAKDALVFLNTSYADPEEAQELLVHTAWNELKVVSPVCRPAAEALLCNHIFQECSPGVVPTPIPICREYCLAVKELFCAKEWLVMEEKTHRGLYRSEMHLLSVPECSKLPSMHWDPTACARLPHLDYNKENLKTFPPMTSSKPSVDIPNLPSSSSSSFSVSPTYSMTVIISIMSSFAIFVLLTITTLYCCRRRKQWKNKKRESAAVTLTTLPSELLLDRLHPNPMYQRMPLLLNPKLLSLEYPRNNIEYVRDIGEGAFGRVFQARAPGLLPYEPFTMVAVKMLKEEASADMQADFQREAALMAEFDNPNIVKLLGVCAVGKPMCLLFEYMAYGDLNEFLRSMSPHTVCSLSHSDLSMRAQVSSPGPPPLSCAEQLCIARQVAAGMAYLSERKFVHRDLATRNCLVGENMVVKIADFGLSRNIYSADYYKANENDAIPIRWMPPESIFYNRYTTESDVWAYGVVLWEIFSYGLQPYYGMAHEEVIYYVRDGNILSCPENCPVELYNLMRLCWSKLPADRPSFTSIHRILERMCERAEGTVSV

[8] = target: Protein-tyrosine kinase 2-beta (Homo sapiens) (UniProt Q14289); test: Inhibition of recombinant full-length human Pyk2 at 1 uM using poly(Glu, Tyr) 4:1 as substrate measured after 40 mins in presence of [gamma33P]ATP by scintillation counting method relative to control
Protein-tyrosine kinase 2-beta (Homo sapiens), sequence (Q14289 whole entry, looked up): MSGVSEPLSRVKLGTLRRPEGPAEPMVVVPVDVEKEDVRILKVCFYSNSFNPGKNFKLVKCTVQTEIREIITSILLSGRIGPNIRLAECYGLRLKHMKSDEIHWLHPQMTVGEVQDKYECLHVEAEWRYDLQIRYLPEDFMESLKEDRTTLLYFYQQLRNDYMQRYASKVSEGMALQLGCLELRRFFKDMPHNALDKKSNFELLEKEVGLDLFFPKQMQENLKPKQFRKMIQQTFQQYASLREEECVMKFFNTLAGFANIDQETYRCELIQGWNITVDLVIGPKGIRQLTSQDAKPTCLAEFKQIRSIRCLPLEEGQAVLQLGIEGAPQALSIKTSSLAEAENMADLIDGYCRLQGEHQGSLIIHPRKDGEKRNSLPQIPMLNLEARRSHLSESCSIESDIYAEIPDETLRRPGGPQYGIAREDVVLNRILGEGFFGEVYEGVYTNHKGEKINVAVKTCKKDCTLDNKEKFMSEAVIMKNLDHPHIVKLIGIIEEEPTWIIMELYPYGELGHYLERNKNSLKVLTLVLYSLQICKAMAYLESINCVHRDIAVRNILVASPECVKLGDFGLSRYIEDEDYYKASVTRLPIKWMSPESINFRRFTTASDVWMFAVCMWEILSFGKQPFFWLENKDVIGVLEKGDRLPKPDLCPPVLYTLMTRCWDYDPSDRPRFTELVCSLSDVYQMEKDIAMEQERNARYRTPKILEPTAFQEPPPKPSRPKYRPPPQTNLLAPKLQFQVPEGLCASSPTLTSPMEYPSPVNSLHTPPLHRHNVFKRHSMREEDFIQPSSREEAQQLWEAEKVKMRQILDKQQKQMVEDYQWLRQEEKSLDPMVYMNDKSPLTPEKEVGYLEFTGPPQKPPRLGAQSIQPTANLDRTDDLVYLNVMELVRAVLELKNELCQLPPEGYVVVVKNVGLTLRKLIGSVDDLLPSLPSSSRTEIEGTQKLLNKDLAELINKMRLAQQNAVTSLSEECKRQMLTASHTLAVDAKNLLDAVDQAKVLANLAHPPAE

[9] = Half life in human liver microsomes at 2 uM in presence of NADPH measured up to 1 hr by HPLC analysis; format: ADME, Microsome
How it was run: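 Compound at 2 μM incubated at 37 °C with liver microsomes (1 mg/mL), 3 mM MgCl2 and 0.1 M phosphate buffer pH 7.4; 5 min preincubation, then started with 3 mM NADPH. Aliquots (n = 3) at 0, 10, 20, 30, 45, 60 min quenched with ice-cold acetonitrile, centrifuged, supernatant by HPLC. t1/2 from linear-regression kinetic constant k.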

[10] = target: cAMP-dependent protein kinase catalytic subunit alpha (Homo sapiens) (UniProt P17612); test: Inhibition of recombinant full-length human PKA at 1 uM using Kemptide as substrate measured after 40 mins in presence of [gamma33P]ATP by scintillation counting method relative to control
How it was run: (§2)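 Single-point inhibition at 1 µM was measured in the Eurofins KinaseProfiler panel. Values are the mean of two independent experiments.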

[11] = target: Tyrosine-protein kinase FRK (Homo sapiens) (UniProt P42685); test: Inhibition of human PTK5 (218 to end residues) at 1 uM using GGEEEEYFELVKKKK as substrate measured after 40 mins in presence of [gamma33P]ATP by scintillation counting method relative to control; how it was run: as §1
Tyrosine-protein kinase FRK (Homo sapiens), sequence (P42685 whole entry): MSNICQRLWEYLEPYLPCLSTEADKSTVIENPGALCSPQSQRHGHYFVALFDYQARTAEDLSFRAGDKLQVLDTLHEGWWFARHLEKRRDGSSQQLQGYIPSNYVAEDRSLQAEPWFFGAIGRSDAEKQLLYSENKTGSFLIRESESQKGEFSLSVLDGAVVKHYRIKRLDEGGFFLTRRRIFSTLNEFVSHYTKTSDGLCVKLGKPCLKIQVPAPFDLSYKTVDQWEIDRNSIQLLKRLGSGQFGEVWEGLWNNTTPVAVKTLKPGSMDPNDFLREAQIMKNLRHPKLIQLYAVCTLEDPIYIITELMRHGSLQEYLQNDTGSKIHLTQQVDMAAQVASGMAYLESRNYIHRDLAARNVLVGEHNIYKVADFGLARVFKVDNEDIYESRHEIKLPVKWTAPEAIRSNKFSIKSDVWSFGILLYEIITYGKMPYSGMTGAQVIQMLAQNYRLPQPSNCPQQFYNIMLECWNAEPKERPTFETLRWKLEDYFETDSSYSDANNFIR

[12] = target: Protein kinase C zeta type (Homo sapiens) (UniProt Q05513); test: Inhibition of recombinant human PKCzeta (2 to end residues) at 1 uM using ERMRPRKRQGSVRRRV as substrate measured after 40 mins in presence of [gamma33P]ATP by scintillation counting method relative to control; how it was run: as §2
A549 = test: Inhibition of tumorsphere formation in human A549 cells assessed as decrease in number of spheres at 0.25 to 1 uM after 2 weeks by microscopic analysis; format: functional, cell-based
MCF7 = test: Antiproliferative activity against human MCF7 cells assessed as inhibition of cell viability at 10 uM after 72 hrs by CCK-8 assay relative to control; format: functional; settings: MCF7, 72 h
How it was run: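 Single-concentration viability screen using CCK-8. Cells were seeded at 3000/well and treated for 72 h. A450 read after 1-4 h with reagent. Percent inhibition calculated against untreated control and blank wells as (Ac−As)/(Ac−Ab)×100%.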

[13] = target: Tyrosine-protein kinase ZAP-70 (Homo sapiens) (UniProt P43403); test: Inhibition of recombinant full-length human ZAP-70 at 1 uM using poly(Glu, Tyr) 4:1 as substrate measured after 40 mins in presence of [gamma33P]ATP by scintillation counting method relative to control
[14] = target: Serine/threonine-protein kinase PAK 5 (Homo sapiens) (UniProt Q9P286); test: Inhibition of recombinant human PAK5 (425 to end residues) at 1 uM using RRRLSFAEPG as substrate measured after 40 mins in presence of [gamma33P]ATP by scintillation counting method relative to control
Serine/threonine-protein kinase PAK 5 (Homo sapiens), sequence (Q9P286 whole entry, looked up, the tested form may be a part): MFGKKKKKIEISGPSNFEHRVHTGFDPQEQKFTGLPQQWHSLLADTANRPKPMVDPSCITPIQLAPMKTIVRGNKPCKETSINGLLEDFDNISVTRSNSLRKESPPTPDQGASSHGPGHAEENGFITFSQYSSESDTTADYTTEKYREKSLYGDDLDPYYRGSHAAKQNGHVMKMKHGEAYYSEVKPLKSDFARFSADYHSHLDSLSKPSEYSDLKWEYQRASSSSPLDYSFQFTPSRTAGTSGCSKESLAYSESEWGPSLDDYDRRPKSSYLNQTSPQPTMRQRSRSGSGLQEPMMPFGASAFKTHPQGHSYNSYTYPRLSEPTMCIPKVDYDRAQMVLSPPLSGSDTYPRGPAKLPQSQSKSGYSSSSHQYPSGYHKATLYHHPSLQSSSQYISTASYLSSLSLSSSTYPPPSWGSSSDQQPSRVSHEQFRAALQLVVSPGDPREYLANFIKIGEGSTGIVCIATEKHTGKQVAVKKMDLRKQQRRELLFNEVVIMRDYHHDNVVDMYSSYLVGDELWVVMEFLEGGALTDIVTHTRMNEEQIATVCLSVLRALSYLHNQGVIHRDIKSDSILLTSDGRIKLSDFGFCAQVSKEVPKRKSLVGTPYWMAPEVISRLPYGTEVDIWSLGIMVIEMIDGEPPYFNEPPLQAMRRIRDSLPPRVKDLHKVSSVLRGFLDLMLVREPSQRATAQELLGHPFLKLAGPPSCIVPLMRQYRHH

[15] = target: Myosin light chain kinase, smooth muscle (Homo sapiens) (UniProt Q15746); test: Inhibition of recombinant human MLCK (1425 to 1771 residues) at 1 uM using calmodulin as substrate measured after 40 mins in presence of [gamma33P]ATP by scintillation counting method relative to control

`CN(C)C(=O)c1cc2cnc(Nc3ccc(NC(=O)CCCCCCCN=C=S)cc3)nc2n1C1CCCC1` gave an inhibition [1] of 3%, an inhibition [2] of -5% and an inhibition [3] of 88%. The inhibition [4] was 71%, the inhibition [5] was 55% and the inhibition [6] was 16%. For the same molecule, the inhibition [7] was 66%, the inhibition [8] was 46% and the half-life at 2 µM [9] was 33 min. For the same molecule, the inhibition [10] was 1%, the inhibition [11] was 15% and the inhibition [12] was 1%. For the same molecule, the Activity (A549) was “Active”, the inhibition at 10 µM (MCF7) was 98% and the inhibition [13] was 13%. It also gave an inhibition [14] of -3% and an inhibition [15] of 5%.

Source: ChEMBL document CHEMBL4376814, “Novel cyclin-dependent kinase 9 (CDK9) inhibitor with suppression of cancer stemness activity against non-small-cell lung cancer” (Eur J Med Chem, 2019)
